EPA's CvTdb concentration-time database

Tests used:
[1] = test system: human; assay: concentration in blood after dosing; negative times count back from the end of exposure; details: dosed: trichloroethylene, inhalation
Method in brief: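 Points were largely digitised from plot screenshots with WebPlotDigitizer or otherwise copied from tables, and they remain in the units each source reported. They come from published in vivo toxicokinetic studies and two structured collections. Sampling and analytical methods follow each source and were often not reported.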

[2] = test system: rat; assay: concentration in blood after dosing; negative times count back from the end of exposure; details: dosed: trichloroethylene, 50 ppm, inhalation, duration: 4 hr, male, Sprague Dawley
[3] = test system: Mouse; assay: concentration in plasma after dosing; details: 10 min; dosed: 2-Hydroxy-4-methoxybenzophenone; 250 mg/kg; oral; Female; B6C3F1
[4] = test system: Rat; assay: concentration in plasma after dosing; details: 4 h; dosed: 2-Hydroxy-4-methoxybenzophenone; 500 mg/kg; oral; Male; F344
[5] = test system: Rat; assay: concentration in plasma after dosing; details: dosed: 2-Hydroxy-4-methoxybenzophenone, 250 mg/kg, oral, Female, F344
[6] = test system: Rat; assay: concentration in plasma after dosing; details: 0.25 h; dosed: 2-Hydroxy-4-methoxybenzophenone; 500 mg/kg; oral; Female; F344
[7] = test system: Mouse; assay: concentration in plasma after dosing; details: 3 h; dosed: 2-Hydroxy-4-methoxybenzophenone; 50 mg/kg; iv; Female; B6C3F1
[8] = test system: Mouse; assay: concentration in plasma after dosing; details: 0.25 h; dosed: 2-Hydroxy-4-methoxybenzophenone; 250 mg/kg; oral; Male; B6C3F1
[9] = test system: Rat; assay: concentration in plasma after dosing; details: dosed: 2-Hydroxy-4-methoxybenzophenone, 100 mg/kg, oral, Female, F344
[10] = test system: Rat; assay: concentration in plasma after dosing; details: 0.5 h; dosed: alpha-Thujone; 25 mg/kg; oral; Male; Harlan Sprague Dawley
[11] = test system: Rat; assay: concentration in liver after dosing; details: 192 h; dosed: Perfluorohexane-1-sulphonic acid – potassium salt; 16 mg/kg; oral; Female; Harlan Sprague Dawley
[12] = test system: Rat; assay: concentration in brain after dosing; details: 24 h; dosed: Perfluorohexane-1-sulphonic acid – potassium salt; 16 mg/kg; oral; Female; F344
[13] = test system: Rat; assay: concentration in plasma after dosing; details: dosed: Perfluorohexane-1-sulphonic acid – potassium salt, 4 mg/kg, oral, Male, F344
[14] = test system: Rat; assay: concentration in liver after dosing; details: 48 h; dosed: Perfluorohexane-1-sulphonic acid – potassium salt; 16 mg/kg; oral; Female; Harlan Sprague Dawley
[15] = test system: Rat; assay: concentration in liver after dosing; details: 24 h; dosed: Perfluorohexane-1-sulphonic acid – potassium salt; 16 mg/kg; oral; Female; F344
[16] = test system: Rat; assay: concentration in kidney after dosing; details: 528 h; dosed: Perfluorohexane-1-sulphonic acid – potassium salt; 16 mg/kg; oral; Female; F344
[17] = test system: Rat; assay: concentration in plasma after dosing; details: dosed: 2,4-Dichlorophenoxyacetic acid, 7.0 mg/kg, oral, Male, Sprague-Dawley
[18] = test system: Rat; assay: concentration in plasma after dosing; details: 20 min; dosed: Methyleugenol; 37 mg/kg; oral; Male; F344/N
[19] = test system: Rat; assay: concentration in plasma after dosing; details: dosed: Methyleugenol, 37 mg/kg, iv, Male, F344
[20] = test system: Rat; assay: concentration in plasma after dosing; details: dosed: Methyleugenol, 37 mg/kg, oral, Male, F344/N
[21] = test system: Rat; assay: concentration in plasma after dosing; details: 6 h; dosed: Primidone; 130 mg/kg; oral; Female; F344

OCC(Cl)(Cl)Cl [trichloroethanol (free)]
[1], 100 ppm, duration: 4 hr, person
Details | concentration in blood [ng/mL]
0.2566 h | 2040
0.515 h | 2000
1.032 h | 1910
1.986 h | 1740
3.954 h | 1400
5.921 h | 1180
7.947 h | 1070
9.954 h | 944
11.96 h | 896
13.99 h | 727
15.97 h | 577
18 h | 459

[1], 100 ppm, duration: 4 hr, person, during exposure
Details | concentration in blood [ng/mL]
-5 s | 2030
-3.524 h | 172
-2.99 h | 481
-2.021 h | 1060
-0.9915 h | 1570

[2]
Details | concentration in blood [ng/mL]
0.1894 h | 1660
0.429 h | 1600
0.9471 h | 1580
1.964 h | 1500
3.996 h | 1440
5.928 h | 1510
7.943 h | 1140
9.955 h | 1050
11.95 h | 1030
13.94 h | 1040
15.88 h | 449
17.91 h | 747

[2], during exposure
Details | concentration in blood [ng/mL]
-180 s | 1690
-2.968 h | 427
-1.958 h | 1200
-1.022 h | 1260

O=C(c1ccccc1)c1ccc(O)cc1O [2,4-Dihydroxybenzophenone]
Details | concentration in plasma [ng/mL]
[3] | 1290
[4] | 181
[6] | 781
[7] | 57.7
[8] | 1130

concentration in plasma [ng/mL]
Details | [5] | [9]
0.25 h | 473 | 165
4 h | 68 | 105

CC(C)[C@]12CC(=O)[C@H](C)[C@H]1C2 [alpha-Thujone]
Details | concentration in plasma [ng/mL]
[10] | 324

O=S(=O)([O-])C(F)(F)C(F)(F)C(F)(F)C(F)(F)C(F)(F)C(F)(F)F.[K+] [Perfluorohexane-1-sulphonic acid – potassium salt]
Details | concentration in brain [ng/g] | concentration in kidney [ng/g] | concentration in liver [ng/g]
[11] | – | – | 1660
[12] | 1390 | – | –
[14] | – | – | 14300
[15] | – | – | 78000
[16] | – | 10000 | –

[13]
Details | concentration in plasma [ng/mL]
3 h | 29800
192 h | 18200
1200 h | 6240

O=C(O)COc1ccc(Cl)cc1Cl [2,4-Dichlorophenoxyacetic acid]
[17]
Details | concentration in plasma [ng/mL]
0.25 h | 9530
0.5 h | 10100
2 h | 13900
2.5 min | 4360
3 h | 2020
4 h | 2030
5 h | 3730
6 h | 776
10 min | 8480

OCC(Cl)(Cl)Cl [trichloroethanol]
concentration in blood [mg/kg], [1], duration: 2 hr - 20 min
Details | 0 h | 0.5 h | 1 h | 1.5 h | 2 h | 21 h
1348 mg | 2.8 | 2.7 | 2.6 | 2.5 | 2.4 | 0.8
1681 mg | 3 | 3.3 | 3.3 | 3.2 | 3.1 | 1
3907 mg | 3.9 | 4.5 | 4.2 | 4.4 | 4.4 | 1.6

[1]
Details | concentration in blood
-1.833 h, 1348 mg, duration: 2 hr - 20 min, during exposure | 0.8 mg/kg
-1.833 h, 1681 mg, duration: 2 hr - 20 min, during exposure | 0.7 mg/kg
-1.833 h, 3907 mg, duration: 2 hr - 20 min, during exposure | 1.4 mg/kg
-1 h, 1348 mg, duration: 2 hr - 20 min, during exposure | 1.3 mg/kg
-1 h, 1681 mg, duration: 2 hr - 20 min, during exposure | 1.9 mg/kg
-1 h, 3907 mg, duration: 2 hr - 20 min, during exposure | 2.2 mg/kg
-0.5 h, 1348 mg, duration: 2 hr - 20 min, during exposure | 2.2 mg/kg
-0.5 h, 1681 mg, duration: 2 hr - 20 min, during exposure | 2.1 mg/kg
-0.5 h, 3907 mg, duration: 2 hr - 20 min, during exposure | 3.1 mg/kg
0 h, 100 ppm, duration: 6 hr, female | 4110 ng/mL
18 h, 100 ppm, duration: 6 hr, female | 2420 ng/mL
24 h, 100 ppm, duration: 6 hr, female | 5640 ng/mL
42 h, 100 ppm, duration: 6 hr, female | 2510 ng/mL
48 h, 100 ppm, duration: 6 hr, female | 5750 ng/mL
66 h, 100 ppm, duration: 6 hr, female | 3180 ng/mL
72 h, 100 ppm, duration: 6 hr, female | 9060 ng/mL
90 h, 100 ppm, duration: 6 hr, female | 5590 ng/mL
96 h, 100 ppm, duration: 6 hr, female | 9010 ng/mL

Details | concentration in blood [ng/mL]
[1], -6 h, 100 ppm, duration: 6 hr, female, during exposure | 212

C=CCc1ccc(OC)c(OC)c1 [Methyleugenol]
Details | concentration in plasma [ng/mL]
[18] | 246

concentration in plasma [ng/mL]
Details | 2 h | 3 h | 5 min
[19] | – | 263 | 29200
[20] | 41.7 | – | 191

CCC1(c2ccccc2)C(=O)NCNC1=O [Primidone]
Details | concentration in plasma [ng/mL]
[21] | 74300
